Screening results from PubChem.
CFTR F508del cor = CFTR F508del correction in bronchial cells; CFBE cells, YFP halide quenching; stimulated with forskolin plus potentiator P3; % fluorescence drop versus neutral controls; activity (quench increase), % at 7.58 µM; 350,000 tested, 0.36% active;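 active = mean added fluorescence quench of at least 8% versus neutral control, with both replicates also reaching 8%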;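 note: cells transiently co-express mutant CFTR-F508del with the halide-sensitive YFP; corrector assay measuring rescue of mutant channel to the surface after 24 h compound exposure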
S100A4 MyoIIA = inhibitors of human S100A4 binding to myosin IIA peptide. AID 652163. 360,000 tested, 0.14% active. P26447. inhibition, % at 10.7 µM. S100A4/TAMRA-MyoIIA peptide fluorescence polarization;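 active = mean inhibition of at least 70% across replicates, with every replicate also reaching that level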
Target sequence (P26447 whole entry, looked up): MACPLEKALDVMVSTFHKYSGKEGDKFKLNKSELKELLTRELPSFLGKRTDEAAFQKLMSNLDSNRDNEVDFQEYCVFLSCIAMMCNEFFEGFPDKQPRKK
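assay system = human S100A4 monomer with TAMRA-labelled myosin IIA peptide | also added = labelled myosin peptide probe, 5 nM | incubation = 5 min between mix addition and reading | control set = DMSO and TFP controls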
FGF22 binding = binders of recombinant human FGF22 by thermal shift; SYPRO orange fluorescence; percent of sucrose octasulfate shift, DMSO zero; activity (Tm shift, normalised), % at 9.99 µM; 340,000 tested, 1.5% active; AID 651658;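 active = mean Tm shift, scaled 0 neutral to 100 positive control, at about 1.3% or above, every replicate too, limit read from the data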
Target sequence (Q9HCT0 whole entry, looked up): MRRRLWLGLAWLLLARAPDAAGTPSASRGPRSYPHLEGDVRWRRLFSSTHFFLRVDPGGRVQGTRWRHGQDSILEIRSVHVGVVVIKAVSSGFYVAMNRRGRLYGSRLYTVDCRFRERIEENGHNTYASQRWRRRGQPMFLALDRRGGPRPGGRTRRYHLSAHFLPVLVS
dFosB activator = mouse delta FosB homodimer activation; P13346; purified delta FosB, TAMRA-CDK5 oligo fluorescence polarization; percent of positive-control signal above neutral wells; activation, % at 25 µM; 340,000 tested, 0.99% active; AID 493131;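 active = mean activation above about 17%, with every replicate also reaching it, limit read from the data, passing the limit was not always enough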
The depositor's hits bear a star; / = no result shown. Only some compounds are listed: those with a hit (about 2.2% of all), similar ones and a draw of the others.

SMILES | CFTR F508del cor | S100A4 MyoIIA | FGF22 binding | dFosB activator
O=[N+]([O-])c1cc(Cl)ccc1N1CCCC1 | -2 | -4 | 44* | 2
COc1ccc(C(=O)Nc2ccc3c(c2)OC[C@H](C)NC[C@H](C)[C@@H](OC)CN(C)C3=O)cc1 | 2 | 6 | / | /
COc1ccc(CNCC(O)(c2ccccc2)c2ccccc2)cc1OC | 2 | -1 | 43* | -1
C[C@@H]1CN([C@@H](C)CO)C(=O)c2cc(NC(=O)NC3CCCCC3)ccc2O[C@@H](C)CCCCO[C@@H]1CN(C)S(=O)(=O)c1cn(C)cn1 | 1 | 136* | 0 | /
C[C@@H]1CN([C@@H](C)CO)C(=O)Cc2cc(NC(=O)Cc3cn(C)c4ccccc34)ccc2O[C@H]1CN(C)CC1CCCCC1 | -1 | -7 | 0 | /
CC(C)NC(=O)c1ccc(COc2cccc3ccccc23)o1 | 9.8* | -7 | 0 | /
CC(NS(=O)(=O)OCC(Cl)(Cl)Cl)c1ccc(Br)cc1 (configuration not stated) | 2 | -1 | 43* | -2
C[C@@H]1CCCCO[C@@H](CN(C)C(=O)CCC(F)(F)F)[C@@H](C)CN([C@@H](C)CO)C(=O)c2cc(NC(=O)c3ccccc3)ccc2O1 | 3 | 97* | 0 | /
CCCC(=O)N1CC2(CCN(C(=O)C3CCC3)CC2)c2c(n(C)c3cc(OC)ccc23)[C@@H]1CO | 0 | / | 0 | /
CCOC(=O)N1CCC(C(=O)Nc2ccc(OCC)cc2)CC1 | 9.8* | -3 | 0 | 0
Cc1ccn2c(Nc3ccccc3)c(-c3ccccn3)nc2c1 | -3 | -4 | 0 | 33*
Cn1c(=O)[nH]c(=O)c2c1nc(SCC(=O)Nc1ccccc1)n2Cc1ccccc1 | 6 | 1 | 0 | 54*
COc1ccc(/C=C(\NC(=O)c2ccc(C)cc2)C(=O)NCCN2CCOCC2)cc1 | 2 | 1 | 1.4* | -8
CC(OC(=O)c1ccc(Cl)nc1)C(=O)NC(C)(C)C (configuration not stated) | 10* | 16 | 0 | 1
Cc1ccc(C(C)C)c(OCC(=O)N/N=C/C2CCCCC2)c1 | 1 | 7 | 43* | -17
C[C@@H]1CN([C@H](C)CO)C(=O)c2cc(N(C)C)ccc2O[C@H]1CN(C)Cc1ccc(C(=O)Nc2ccccc2N)cc1 | 2 | 7 | 0 | /
CN1c2ccc(C3=CCCCC3)cc2[C@@H]2[C@@H](CCN2C(=O)C2CCCCC2)[C@H]1CO | 1 | 15 | / | /
Cc1nn(-c2ccccc2)c(Cl)c1/C=N/NC(=O)CNC(=O)c1ccccc1Cl | 2 | -8 | 44* | -3
C[C@@H]1CN([C@@H](C)CO)S(=O)(=O)c2ccc(-c3ccc(C(=O)N(C)C)cc3)cc2O[C@@H]1CN(C)C(=O)C1CC1 | -1 | / | / | /
Cc1cccn2c(=O)c(C=O)c(Sc3ncccn3)nc12 | 0 | -2 | 43* | 6
COc1ccc(C2=Nn3c(nnc3-c3ccccc3OC)SC2)cc1OCC1CC1 | 5 | 7 | 0 | -9
Cc1ccc2[nH]c(-c3ccccc3)cc(=O)c2c1 | 10* | -3 | 0 | -12
C/C=C/c1cccc(-c2nc(C(=O)NCc3ccncc3)cc3c2[C@H](CCO)N([S@@](=O)C(C)(C)C)C3)c1 | -1 | -11 | 0 | /
CCS(=O)(=O)Nc1ccc2c(c1)C(=O)N(C)C[C@H](OC)[C@H](C)CN(Cc1nccs1)[C@@H](C)CO2 | 1 | 17 | 0 | /
CCN(CC(=O)Nc1ccccc1C(F)(F)F)C(=O)CCc1nc2sc3c(c2c(=O)[nH]1)CCCC3 | 2 | -2 | 0 | 2
SMILES | CFTR F508del cor | S100A4 MyoIIA | FGF22 binding | dFosB activator
O=C(O)CC(NC(=O)C12CC3CC(CC(C3)C1)C2)c1ccc2c(c1)OCO2 (configuration not stated) | 3 | 2 | 43* | 7
COc1ccc(S(=O)(=O)N2CCCOC2CNC(=O)C(=O)NCCCn2ccnc2)cc1 (configuration not stated) | 0 | -1 | 44* | -3
CC1(c2ccc3ccccc3c2)NC(=O)N(CC(=O)O)C1=O (configuration not stated) | -1 | -3 | 0 | -6
CC(=O)Nc1ccc(NC(=O)c2cc(-c3cc(C)cc(C)c3O)n[nH]2)cc1 | -1 | -7 | 0 | 22*
CCN(CC)CCN1C(=O)C(=O)/C(=C(/O)c2ccc(S(=O)(=O)N3CCOCC3)cc2)C1c1ccc(C)cc1 (configuration not stated) | -2 | 1 | 44* | -7
COC(=O)/C=C1\N/C(=N\c2nc(C)cc(C)n2)N(c2ccc(Cl)cc2)C1=O | -1 | 2 | 0 | /
Cc1noc(C)c1S(=O)(=O)Nc1cccc2c1O[C@@H](CN(C)Cc1ccncc1)[C@@H](C)CN([C@H](C)CO)C2=O | 1 | -5 | 0 | /
